Source: BindingDB's records for doi:10.1021/jm301749y (University of North Carolina at Chapel Hill, 2013)

Molecular target: T1, C-C chemokine receptor type 4 (Homo sapiens, UniProt P51679)
T1 sequence (P51679 whole entry): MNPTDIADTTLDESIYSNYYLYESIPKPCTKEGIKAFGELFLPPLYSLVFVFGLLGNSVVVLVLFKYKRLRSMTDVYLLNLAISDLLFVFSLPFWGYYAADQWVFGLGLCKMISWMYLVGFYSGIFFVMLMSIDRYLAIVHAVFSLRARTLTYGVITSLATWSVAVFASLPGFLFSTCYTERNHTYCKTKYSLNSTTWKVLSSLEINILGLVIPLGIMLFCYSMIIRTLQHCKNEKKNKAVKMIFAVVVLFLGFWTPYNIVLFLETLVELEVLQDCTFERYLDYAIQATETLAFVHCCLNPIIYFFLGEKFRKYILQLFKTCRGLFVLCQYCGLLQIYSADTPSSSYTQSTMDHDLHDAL
Assay: Inverse agonist activity at CCR4 in human HTLA cells assessed as depression of basal activity incubated for 20 mins by beta arrestin-recruitment mediated luciferase reporter gene assay in absence of CCL22
How it was run: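 Transfected HTLA β-arrestin2-TEV/tTA-luciferase cells expressing CCR4, in serum-free DMEM, treated with compound dilutions in HBSS/20 mM HEPES pH 7.4 without CCL22 agonist; luciferase luminescence read on day 4; basal signal depression plotted as concentration-response curves.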

IC50: 0.2 µM
SMILES: CCC(C)n1ncn(-c2ccc(N3CCN(c4ccc(OC[C@H]5CO[C@](Cn6cncn6)(c6ccc(Cl)cc6Cl)O5)cc4)CC3)cc2)c1=O (stereo partly specified) [Oriconazole]
